Source: PubChem (several laboratories)
Hits are enriched below; roughly 1.8% of the tested compounds scored in any of these assays.
SKN-1 inh – inhibitors of C. elegans SKN-1; inhibition, % at 21.8 µM; 360,000 tested, 0.49% active; AID 624304; C. elegans VP596 Pgst-4::GFP/RFP ratio, acrylamide-induced, 24 h;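 active means interference check ratio from 0.5 to 1.5 plus GFP to RFP signal ratio inhibition reaching or exceeding a fixed threshold, cut at about 30% in these data, passing the limit was not always enough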
E coli Lon inh – inhibitors of E. coli Lon protease. purified E. coli Lon protease, fluorescence polarization. P0A9M0. AID 602123. 360,000 tested, 0.42% active. inhibition, % at 7.94 µM; in the data active means inhibition above about 13%, passing the limit was not always enough
TbMetRS inhib – blocks T. brucei methionyl-tRNA synthetase activity; purified T. brucei MetRS, ATP depletion, Kinase-Glo luminescence; inhibition, % at 11.9 µM; 360,000 tested, 0.4% active;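 active means inhibition above a per-plate cutoff of the control wells' mean inhibition plus 3 SD, cut at about 5.5% in these data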
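technique = Kinase-Glo luminescence, ATP depletion format | system = purified MetRS (methionyl-tRNA synthetase) enzyme from Trypanosoma brucei | timing = 15 min preincubation, 2 h reaction, all 25 °C | evaluation = percent inhibition versus plate control medians | dosing = single dose, 11.9 µM final nominal, 0.9% final DMSO | also added = substrates ATP, L-methionine and bulk Escherichia coli tRNA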
MT1-MMP act inh – blocks activation of human MT1-MMP. P50281. HT1080 RFP-PRO-GFP cells, GFP/RFP ratio fluorescence, overnight; percent of plate control window, DMSO zero. GFP/RFP ratio change, % at 20 µM. 360,000 tested, 0.061% active. AID 651647;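 active means GFP/RFP ratio change of at least 30% with cell ATP level not reduced by more than half and red fluorescence within 50% of control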
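Material – HT1080 RFP-PRO-GFP cells · Control set – DMSO wells and RFP-L50D-GFP cells · Incubation – overnight cell settling, then overnight compound exposure, 37 °C, 5% CO2 · Compound dosing – single-point 20 µM compound, 1% DMSO · Read-out – GFP/RFP fluorescence ratio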
hiPSC survival – hiPSC single-cell survival enhancement; AID 602274; 360,000 tested, 0.044% active; survival enhancement, % at 20 µM; ATPlite luminescence; 100% = ROCK inhibitor wells, 0% = DMSO; in the data active means survival enhancement above about 18%;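 further: cells exposed to compounds for 16 hours before the ATP read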
PREPL inhibitor – human PREPL enzyme inhibition; recombinant PREPL, fluorescence polarization activity-based probe; inhibition, % at 5.96 µM; 320,000 tested, 0.68% active; in the data active means inhibition above about 43%
Target sequence (Q4J6C6 whole entry, looked up): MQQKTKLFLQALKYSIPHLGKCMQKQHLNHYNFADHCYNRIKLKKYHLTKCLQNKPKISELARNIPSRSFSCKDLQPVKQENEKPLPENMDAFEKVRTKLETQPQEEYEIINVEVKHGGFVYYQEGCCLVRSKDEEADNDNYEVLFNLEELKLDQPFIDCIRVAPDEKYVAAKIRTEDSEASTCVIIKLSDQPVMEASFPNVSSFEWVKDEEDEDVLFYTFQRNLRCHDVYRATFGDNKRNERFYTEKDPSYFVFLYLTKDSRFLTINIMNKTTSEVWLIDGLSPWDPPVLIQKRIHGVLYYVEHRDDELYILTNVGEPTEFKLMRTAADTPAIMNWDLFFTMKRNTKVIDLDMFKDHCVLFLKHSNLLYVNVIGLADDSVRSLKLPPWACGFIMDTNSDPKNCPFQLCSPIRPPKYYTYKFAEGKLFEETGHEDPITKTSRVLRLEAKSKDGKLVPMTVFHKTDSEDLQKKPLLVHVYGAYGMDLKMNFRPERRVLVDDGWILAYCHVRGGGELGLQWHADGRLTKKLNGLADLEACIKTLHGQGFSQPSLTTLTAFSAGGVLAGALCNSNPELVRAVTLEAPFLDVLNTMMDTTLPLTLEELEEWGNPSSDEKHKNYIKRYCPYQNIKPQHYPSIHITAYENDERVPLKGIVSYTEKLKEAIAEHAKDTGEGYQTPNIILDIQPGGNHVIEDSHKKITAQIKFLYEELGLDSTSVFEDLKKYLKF
E coli Lon conf – E. coli Lon inhibition confirmation; shares compounds with E coli Lon inh; purified E. coli Lon, fluorescence polarization; inhibition, % at 7.94 µM; 1,400 tested, 31% active; in the data active means inhibition above about 16%
Of the large screens only hits and unclear results are named; the others gave an inactive call (follow-up assays come after a bar, where shown).

O=C(NC(c1ccccc1)c1ccccc1)c1ccc(S(=O)(=O)C(F)F)cc1	none
CC1C2(C)OC(=N)C(C#N)(C(C)O2)C1(C#N)C#N (centres undefined)	E coli Lon inh 22 | E coli Lon conf 35
Cc1cccc(NS(=O)(=O)c2ccc(OCC(=O)N3CCCC3)cc2)c1	none
Cc1cc(C(C)(C)C)oc1C(=O)N(CC(=O)NC1CCCC1)Cc1ccccc1Cl	E coli Lon inh 133.2 | E coli Lon conf inactive
COc1ccc(OCCN2CCC(C(=O)NC(c3ccc(F)cc3)c3ccc4ccccc4n3)CC2)cc1 (centres undefined)	E coli Lon inh 24 (no result: PREPL inhibitor) | E coli Lon conf inactive
CN(C)CCCN1C(=O)C2CCc3[nH]c4ccccc4c3C2C1=O (centres undefined)	E coli Lon inh 23.8 | E coli Lon conf inactive
Oc1ccc(CCc2ccccn2)cc1	none (no result: PREPL inhibitor)
CCN(CC)c1ccc(/C=N/NC(=O)c2cc3ccccc3[nH]2)cc1	E coli Lon inh 16 | E coli Lon conf inactive
Cc1ccc(C(=O)OCC(=O)N2CCC(c3ccccc3)=N2)cc1	none
COC(=O)CCC(=O)Nc1ccc(Cl)c(Cl)c1	none
CC1CCCN(C(=O)Cc2ccc(F)cc2)C1 (centres undefined)	none
O=C(CSc1nc2ccccc2s1)NC1CCCC1	E coli Lon inh 23 | E coli Lon conf inactive
CC(C)c1ccc(Nc2nc(N3CCOCC3)nc(N3CCOCC3)n2)cc1	none (no result: PREPL inhibitor)
COc1ccc(NC2CCN(C3CC(=O)N(c4ccc(F)c(Cl)c4)C3=O)CC2)cc1 (centres undefined)	E coli Lon inh 17.1 | E coli Lon conf inactive
CC(C)CCCNc1nc(N2CCOCC2)nc(N2CCOCC2)n1	E coli Lon inh 83.9 | E coli Lon conf inactive
COC(=O)c1c(NC(=O)CS(=O)(=O)c2ccccc2)sc(C)c1C	none
O=C(Cn1nc(-c2ccc(Cl)cc2)c2ccccc2c1=O)Nc1cccnc1	E coli Lon inh 18 | E coli Lon conf inactive
N#Cc1c(N)n(CCNC(=O)c2ccccc2)c2nc3ccccc3nc12	none
CCOC(=O)N1CCN(Cc2nc3ccc([N+](=O)[O-])cc3c(=O)n2-c2ccccc2F)CC1	E coli Lon inh 18 | E coli Lon conf inactive
COc1ccc(CN2C(=O)c3ccccc3C2=O)cc1C(=O)Nc1ccc(C)cc1C	none
COc1cc(NC(=O)CSc2nc3c(c(=O)[nH]2)CCCC3)cc(OC)c1OC	E coli Lon inh 15.8 | E coli Lon conf inactive
COc1ccc(NC(=O)c2cccc(N3C(=O)c4cccc([N+](=O)[O-])c4C3=O)c2)cc1	E coli Lon inh 18.7 | E coli Lon conf inactive
O=C(Cn1ccc2ccccc2c1=O)NCC(=O)N1CCN(c2ccc(F)cc2)CC1	E coli Lon inh 22.6 | E coli Lon conf inactive
CCOC(=O)c1[nH]c(C)c(C(=O)OCC(=O)N2CCc3ccccc32)c1C	E coli Lon inh 139 | E coli Lon conf inactive
O=C(Cn1ccccc1=S)c1ccc(Cl)c(Cl)c1	none
O=C1c2ccccc2C(c2nnnn2Cc2ccccc2)N1CCc1ccc(O)cc1 (centres undefined)	none (no result: PREPL inhibitor)
O=C(N/N=C/c1ccc[nH]1)c1ccc(O)cc1	none
O=C(Nc1ccccc1C(=O)N1CCN(Cc2ccccc2)CC1)c1ccc(F)cc1	E coli Lon inh 22.3 | E coli Lon conf inactive
COc1ccc(OC)c(S(=O)(=O)N2CCC(C(=O)NCC3CCCO3)CC2)c1 (centres undefined)	E coli Lon inh 32.5 | E coli Lon conf inactive
Cc1cc2oc(=O)cc(CN3CCN(C/C=C/c4ccccc4)CC3)c2cc1O	E coli Lon inh 22 | E coli Lon conf inactive
COc1cc2c(cc1OC)C(c1ccccc1[N+](=O)[O-])=NCC2	none (no result: PREPL inhibitor)
O=[N+]([O-])c1ccc(NC(=S)NCc2ccc(F)cc2)cc1	none
COc1ccc2c(c1O)Cc1ccccc1C2=O	E coli Lon inh 34, MT1-MMP act inh 35 | E coli Lon conf 22
O=C1C(=Cc2ccncc2)CCCc2ccccc21	none (no result: PREPL inhibitor)
CCc1ccc(NC(=O)C2CCN(S(=O)(=O)c3ccc4c(c3)NC(=O)CO4)CC2)cc1	none
N#Cc1c(N)sc(=S)c2c1CCCC2	E coli Lon inh 15.9 | E coli Lon conf inactive
CCCCc1c(C)nc2ccc(C(=O)OCC)cc2c1Cl	none
Cc1ccc(NC(=O)CSc2nnc(-c3ccco3)c(-c3ccco3)n2)cc1	E coli Lon inh 161 | E coli Lon conf inactive
O=C1/C(=C/c2cccnc2)SC(=S)N1Nc1ccccc1	none
O=C(C[n+]1ccc(/C=N/O)cc1)NC1CCCCC1	none
CSc1ccc(/C=N/NC(=O)CN2CCN(Cc3ccc(Cl)cc3)CC2)cc1	none
Cc1ccc2cccnc2c1NC(=S)NC(=O)c1ccccc1	E coli Lon inh 19 | E coli Lon conf inactive
COC(=O)c1ccccc1NC(=S)NC(=O)c1ccccc1	E coli Lon inh 16 | E coli Lon conf inactive
COc1cccc(C2=CC(=O)CC(C)(C)C2=O)c1	E coli Lon inh 12 (no result: PREPL inhibitor) | E coli Lon conf inactive
CCCCNC(=O)C1(C)CCN1C(=O)c1ccc(OC)c(F)c1 (centres undefined)	E coli Lon inh 15.9 (no result: PREPL inhibitor) | E coli Lon conf inactive
CCN(CC)C(=O)CSc1nnc2nnc3cc(Cl)ccc3n12	E coli Lon inh 54.5 | E coli Lon conf 41.5
C=CCn1c(N)c(C(=O)Nc2cccc(C)c2)c2nc3ccccc3nc21	none
O=c1[nH]c2ccccc2nc1/C=C/c1ccccc1	E coli Lon inh 14.3 | E coli Lon conf inactive
CCOc1ccc(/C=N/NC(=O)CC(=O)Nc2ccc(Cl)c(Cl)c2)cc1	none
CCOC(=O)c1c(C)[nH]c(C(=O)COC(=O)C2(C)CC2(Cl)Cl)c1C (centres undefined)	none
Cc1ccc(C(NC(=O)C2CCN(CCOc3ccccc3)CC2)c2ccccn2)cc1 (centres undefined)	E coli Lon inh 15 (no result: PREPL inhibitor) | E coli Lon conf inactive
Cc1cc2nc3c(=O)[nH]c(=S)[nH]c3nc2cc1NC(=O)C(F)(F)F	E coli Lon inh active | E coli Lon conf 144.5
O=C(C[C@@H]1C[C@H]2c3cc(NC(=O)C4CCC4)ccc3O[C@H]2[C@@H](CO)O1)NCc1ccc(-c2ccccc2)cc1	none (no result: PREPL inhibitor)
COC(=O)c1cc2c(s1)-c1cc(F)ccc1OC2	E coli Lon inh 16.2 | E coli Lon conf inactive
Cn1c(=O)[nH]c(=O)c2c1nc(NCc1ccccc1)n2Cc1ccc(F)cc1	none (no result: PREPL inhibitor)
CC12CCC(=O)N1C(C(=O)N1CCN(c3ccccc3)CC1)CS2 (centres undefined)	none
O=C(CC(c1cccs1)S(=O)(=O)c1ccccc1)c1ccc(F)cc1 (centres undefined)	none
